Measured values reported in ChEMBL document CHEMBL3621107, “Ring fusion strategy for synthesis and lead optimization of sulfur-substituted anthra[1,2-c][1,2,5]thiadiazole-6,11-dione derivatives as promising scaffold of antitumor agents” (Eur J Med Chem, 2015).

Key:
Assay type in all cases: functional
CAKI-1 = experiment: Cytotoxicity against human Caki1 cells after 48 hrs by SRB assay; conditions: CAKI-1, 48 h
How it was run: (§1)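 NCI-60 human tumour cell panel screen, second stage, run by the NCI Developmental Therapeutics Program. Compounds were tested at five concentrations (0.01, 0.1, 1, 10 and 100 μM). Percentage growth was plotted against log10 concentration for each cell line. GI50, TGI and LC50 were taken from these dose-response curves.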

MOLT-4 = experiment: Cytotoxicity against human MOLT4 cells after 48 hrs by SRB assay; conditions: MOLT-4, 48 h
How it was run: (§2)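 Second-stage NCI-60 panel run by the NCI Developmental Therapeutics Program, covering nine tumour subpanels. Five concentrations were tested: 0.01, 0.1, 1, 10 and 100 μM. Percentage growth at each level was plotted against log10 drug concentration. GI50, TGI and LC50 were read from these dose-response curves. Subpanel MID values were divided into the full-panel MID to give selectivity ratios.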

SN12C = experiment: Cytotoxicity against human SN12C cells after 48 hrs by SRB assay; how it was run: as §2
SR = experiment: Cytotoxicity against human SR cells after 48 hrs by SRB assay
How it was run: (§3)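 NCI-60 five-dose study run by NCI DTP at 0.01, 0.1, 1, 10 and 100 µM. Percentage growth at each level was plotted against log10 concentration for each line, and GI50, TGI and LC50 were read from the dose-response curves.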

SW-620 = experiment: Cytotoxicity against human SW620 cells after 48 hrs by SRB assay; conditions: SW-620, 48 h; how it was run: as §3
SK-MEL-5 = experiment: Cytotoxicity against human SK-MEL-5 cells after 48 hrs by SRB assay; conditions: SK-MEL-5, 48 h; how it was run: as §2
[1] = Cytotoxicity against human Hs578T cells after 48 hrs by SRB assay; conditions: Hs-578T; how it was run: as §1
MDA-MB-231 = experiment: Cytotoxicity against human MDA-MB-231 cells after 48 hrs by SRB assay; conditions: MDA-MB-231, 48 h; how it was run: as §2
RXF 393 = experiment: Cytotoxicity against human RXF393 cells after 48 hrs by SRB assay; conditions: RXF 393, 48 h; how it was run: as §2
MDA-MB-435 = experiment: Cytotoxicity against human MDA-MB-435 cells after 48 hrs by SRB assay; conditions: MDA-MB-435, 48 h; how it was run: as §2
TK-10 = experiment: Cytotoxicity against human TK10 cells after 48 hrs by SRB assay; conditions: TK-10, 48 h; how it was run: as §3
SNB-19 = experiment: Cytotoxicity against human SNB19 cells after 48 hrs by SRB assay; conditions: SNB-19, 48 h; how it was run: as §2
[2] = Cytotoxicity against human non-small cell lung cancer cells assessed as growth inhibition after 48 hrs by SRB assay; conditions: Cancer cell lines
How it was run: (§4)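 Values come from the NCI-60 five-dose panel (0.01–100 µM). The subpanel MID is the mean GI50 over the lines of that tumour subpanel. The selectivity ratio is the full-panel MID divided by the subpanel MID; 3–6 is rated moderate and >6 high.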

ACHN = experiment: Cytotoxicity against human ACHN cells after 48 hrs by SRB assay; how it was run: as §1
DU-145 = experiment: Cytotoxicity against human DU145 cells after 48 hrs by SRB assay; conditions: DU-145, 48 h; how it was run: as §1
NCI-H23 = experiment: Cytotoxicity against human NCI-H23 cells after 48 hrs by SRB assay; conditions: NCI-H23, 48 h; how it was run: as §2
UACC-257 = experiment: Cytotoxicity against human UACC257 cells after 48 hrs by SRB assay; conditions: UACC-257, 48 h; how it was run: as §3
UO-31 = experiment: Cytotoxicity against human UO31 cells after 48 hrs by SRB assay; conditions: UO-31, 48 h; how it was run: as §3
LOX IMVI = experiment: Cytotoxicity against human LOXIMVI cells after 48 hrs by SRB assay; how it was run: as §1
HT-29 = experiment: Cytotoxicity against human HT-29 cells after 48 hrs by SRB assay; conditions: HT-29, 48 h; how it was run: as §1
[3] = Cytotoxicity against human breast cancer cells assessed as growth inhibition after 48 hrs by SRB assay; conditions: Cancer cell lines; how it was run: as §4
Malme-3M = experiment: Cytotoxicity against human MALME-3M cells after 48 hrs by SRB assay; how it was run: as §1
MDA-MB-468 = experiment: Cytotoxicity against human MDA-MB-468 cells after 48 hrs by SRB assay; conditions: MDA-MB-468, 48 h; how it was run: as §2
U-251 = experiment: Cytotoxicity against human U251 cells after 48 hrs by SRB assay; conditions: U-251, 48 h; how it was run: as §3
[4] = Cytotoxicity against human prostate cancer cells assessed as growth inhibition after 48 hrs by SRB assay; conditions: Cancer cell lines; how it was run: as §4
[5] = Cytotoxicity against human renal cancer cells assessed as growth inhibition after 48 hrs by SRB assay; conditions: Cancer cell lines; how it was run: as §4
IGROV-1 = experiment: Cytotoxicity against human IGROV1 cells after 48 hrs by SRB assay; conditions: IGROV-1, 48 h; how it was run: as §1
T47D = experiment: Cytotoxicity against human T47D cells after 48 hrs by SRB assay; how it was run: as §3
KM12 = experiment: Cytotoxicity against human KM12 cells after 48 hrs by SRB assay; conditions: KM12, 48 h; how it was run: as §1
HCC 2998 = experiment: Cytotoxicity against human HCC2998 cells after 48 hrs by SRB assay; conditions: HCC 2998, 48 h; how it was run: as §1
NCI-H460 = experiment: Cytotoxicity against human NCI-H460 cells after 48 hrs by SRB assay; conditions: NCI-H460, 48 h; how it was run: as §2
[6] = read-out: LC50 (the source's name)

O=C1c2ccccc2C(=O)c2c1cc(Sc1cccc(Cl)c1)c1nsnc21
GI50 (CAKI-1): 2.67 µM
LC50 (concentration causing 50% net cell kill) (CAKI-1): > 100 µM
TGI (CAKI-1): 9.15 µM
GI50 (MOLT-4): 0.64 µM
LC50 (MOLT-4): > 100 µM
TGI (MOLT-4): 3.27 µM
GI50 (SN12C): 1.05 µM
TGI (SN12C): 2.58 µM
CC50 (SN12C; [6]): 6.35 µM
GI50 (SR): 2 µM
LC50 (SR): > 100 µM
TGI (SR): 8.09 µM
GI50 (SW-620): 2.29 µM
LC50 (50% lethal concentration) (SW-620): 28.3 µM
TGI (SW-620): 5.21 µM
GI50 (SK-MEL-5): 0.99 µM
LC50 (SK-MEL-5): 4.87 µM
TGI (SK-MEL-5): 2.21 µM
GI50 [1]: 1.97 µM
LC50 [1]: > 100 µM
TGI [1]: 6.55 µM
GI50 (MDA-MB-231): 0.37 µM
LC50 (concentration killing 50% of cells) (MDA-MB-231): 31.6 µM
TGI (MDA-MB-231): 4.1 µM
GI50 (RXF 393): 2.15 µM
LC50 (concentration killing 50% of cells) (RXF 393): 10.9 µM
TGI (RXF 393): 4.7 µM
GI50 (MDA-MB-435): 1.53 µM
LC50 (MDA-MB-435): 7.24 µM
TGI (MDA-MB-435): 3.33 µM
GI50 (TK-10): 5.31 µM
LC50 (concentration killing 50% of cells) (TK-10): 39.9 µM
TGI (TK-10): 14.8 µM
GI50 (SNB-19): 8.64 µM
LC50 (SNB-19): 47.1 µM
TGI (SNB-19): 21.2 µM
GI50 [2]: 5.84 µM
GI50 (ACHN): 1.62 µM
LC50 (ACHN): 6.63 µM
TGI (ACHN): 3.27 µM
GI50 (DU-145): 2.27 µM
LC50 (DU-145): 14.3 µM
TGI (DU-145): 5.09 µM
GI50 (NCI-H23): 1 µM
LC50 (NCI-H23): 22.8 µM
TGI (NCI-H23): 3.58 µM
GI50 (UACC-257): 1.52 µM
LC50 (UACC-257): 6.54 µM
TGI (UACC-257): 3.15 µM
GI50 (UO-31): 1.78 µM
LC50 (UO-31): 9.73 µM
TGI (UO-31): 4.16 µM
GI50 (LOX IMVI): 0.54 µM
TGI (LOX IMVI): 2.08 µM
CC50 (LOX IMVI; [6]): 5.73 µM
GI50 (HT-29): 20.1 µM
LC50 (HT-29): 100 µM
TGI (HT-29): 66.7 µM
GI50 [3]: 1.52 µM
GI50 (Malme-3M): 1.98 µM
LC50 (Malme-3M): 6.85 µM
TGI (Malme-3M): 3.68 µM
GI50 (MDA-MB-468): 0.95 µM
LC50 (MDA-MB-468): 5.1 µM
TGI (MDA-MB-468): 2.23 µM
GI50 (U-251): 1.7 µM
LC50 (U-251): 9.39 µM
TGI (U-251): 4 µM
GI50 [4]: 2.27 µM
GI50 [5]: 3.81 µM
GI50 (IGROV-1): 2.07 µM
LC50 (IGROV-1): 26.7 µM
TGI (IGROV-1): 5.37 µM
GI50 (T47D): 1.29 µM
LC50 (concentration killing 50% of cells) (T47D): 8.72 µM
TGI (T47D): 3.35 µM
GI50 (KM12): 12 µM
LC50 (concentration killing 50% of cells) (KM12): 65.7 µM
TGI (KM12): 28 µM
GI50 (HCC 2998): 16.2 µM
LC50 (HCC 2998): 62.1 µM
TGI (HCC 2998): 31.7 µM
GI50 (NCI-H460): 4.29 µM
LC50 (concentration killing 50% of cells) (NCI-H460): 75.8 µM
TGI (NCI-H460): 18.9 µM
